# Rows were chosen to be rich in hits. Some 2.2% of all compounds tested hit in one or more screens of this group.
# LMPTP block: LMPTP (human) inhibition; inhibition, % at 20 µM; recombinant LMPTP-A, OMFP fluorogenic substrate, fluorescence intensity; 0.22% of 360,000 active; P24666;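 active = compounds that cut the enzyme signal by at least half of the control window in the single-dose screen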
#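 Test system – LMPTP-A phosphatase enzyme · Quantity – 0.625 nM LMPTP-A final · Reagent – OMFP substrate, 400 µM final · Dosing – one test concentration per compound, 20 µM, with 3% DMSO overall · Timing – 50 min enzyme reaction at room temperature, protected from light · Detection – fluorescence intensity · Controls – substrate-only low control, DMSO enzyme-plus-substrate high control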
# Scp-1 inhibitor: inhibitors of human Scp-1 phosphatase; Q9GZU7; Recombinant Scp1, phosphopeptide, malachite green phosphate absorbance; inhibition, % at 20 µM; 0.88% of 340,000 active;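 active = inhibition above about 50% at 20 µM, limit read from the data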
# Target sequence (Q9GZU7 76-261 limits assumed): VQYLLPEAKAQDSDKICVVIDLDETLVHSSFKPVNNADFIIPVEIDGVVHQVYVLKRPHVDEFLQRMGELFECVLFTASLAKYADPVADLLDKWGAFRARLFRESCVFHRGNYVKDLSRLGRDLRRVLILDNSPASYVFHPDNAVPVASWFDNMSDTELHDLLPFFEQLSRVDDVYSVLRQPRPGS
#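 Test system: SCP-1 phosphatase catalytic domain, residues 76-261; measured by: colorimetric phosphate reagent with accelerator and stabiliser, absorbance at 630 nm; timing: enzyme reaction 45 min at room temperature, colour 5 min, stabilisation 30 min; also added: Phosphorylated 17-residue peptide substrate; compound dosing: one concentration, 20 µM, with 1.0% DMSO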
# STEP block: blocks human striatal-enriched tyrosine phosphatase. recombinant STEP, OMFP fluorogenic substrate, fluorescence. inhibition, % at 20 µM. 0.25% of 360,000 active. AID 588621;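 active = inhibition at 20 µM, scaled per plate between control wells, above about 37%, limit read from the data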
# Target sequence (P54829 whole entry, looked up): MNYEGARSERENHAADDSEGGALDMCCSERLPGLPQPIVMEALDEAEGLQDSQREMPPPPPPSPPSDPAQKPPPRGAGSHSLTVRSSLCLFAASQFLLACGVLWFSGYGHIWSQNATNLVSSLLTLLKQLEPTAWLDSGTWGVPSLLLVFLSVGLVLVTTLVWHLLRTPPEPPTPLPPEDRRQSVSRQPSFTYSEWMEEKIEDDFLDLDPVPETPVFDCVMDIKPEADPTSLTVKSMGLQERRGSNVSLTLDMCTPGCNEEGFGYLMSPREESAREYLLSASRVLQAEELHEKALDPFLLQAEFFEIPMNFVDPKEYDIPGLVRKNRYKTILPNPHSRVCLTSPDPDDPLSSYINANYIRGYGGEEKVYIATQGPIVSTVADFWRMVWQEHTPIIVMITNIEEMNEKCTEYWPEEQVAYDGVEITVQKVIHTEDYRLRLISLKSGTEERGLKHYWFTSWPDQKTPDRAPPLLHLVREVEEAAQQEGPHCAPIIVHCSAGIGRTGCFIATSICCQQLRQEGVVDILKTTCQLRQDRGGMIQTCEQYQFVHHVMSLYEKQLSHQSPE
#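 Also added – OMFP at 25 µM · Test system – STEP tyrosine phosphatase · Technique – FITC-channel fluorescence of OMFP product · Schedule – 20 min at room temperature, dark · Evaluation – control-normalized % inhibition with plate pattern correction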
# GRK2 inh: human GRK2 inhibition via aptamer displacement; 0.59% of 330,000 active; P25098; bead flow cytometry, FAM-aptamer displacement from GRK2; inhibition of aptamer binding, % at 10 µM;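 active = inhibition of aptamer binding above 40%, roughly 3 SD of noise, on plates passing a quality check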;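 note: median bead fluorescence of bound FAM aptamer so fluorescent compounds give negative values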
# SUMO1 PPI mod: alters human SUMO1 binding to SIM partners | P63165 | SUMO1 binding to a labelled peptide, TR-FRET, 1 h | inhibition, % at 20 µM | 0.33% of 360,000 active | AID 602429; in the data active = inhibition above about 37%
# DNMT1 block: DNMT1 (human) enzyme inhibition; DNMT1 molecular beacon, Hinp1I cleavage, fluorescence; inhibition (reported as % activation of signal), % at 10 µM; AID 588458; 0.83% of 360,000 active; in the data active = inhibition above about 50%
# GRK2 inh confirm: confirmation of human GRK2 inhibitors displacing RNA aptamer; shares compounds with GRK2 inh; bead-bound GRK2, FAM-aptamer displacement, flow cytometry; aptamer displacement, % at 10 µM; 4% of 2,000 active;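 active = aptamer displacement above 40%, near three times the noise of non-fluorescent compounds, on plates passing quality checks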;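 note: negative values mostly reflect intrinsic compound fluorescence rather than true enhancement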
# Aptamer quench SP: counter-screen for GRK2 aptamer inhibitors: fluorescent aptamer quenchers; shares compounds with GRK2 inh; Carboxyfluorescein RNA aptamer on beads, flow cytometry quenching; active compounds read low; fluorescence response (% of DMSO), % at 10 µM; 2,000 tested, under 10 active;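 active = compounds that quench the bead-bound fluorescent RNA probe, cutting fluorescence to under half of the solvent control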;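 note: counterscreen run without GRK2 so only probe quenching by compound is measured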
# GRK2 CP2: confirmation of human GRK2 inhibitors binding RNA aptamer site | shares compounds with GRK2 inh | bead-bound GRK2, FAM-aptamer displacement, flow cytometry | inhibition of aptamer binding, % at 10 µM | 360 tested, under 10 active | AID 504782;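 active = inhibition of aptamer binding above 40%, about triple the noise seen with nonglowing compounds, on plates passing quality control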;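 note: negative values mostly come from compounds that fluoresce themselves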
# FAM quench SP: counter-screen for GRK2 binding hits: quenchers of fluorescent RNA aptamer | shares compounds with GRK2 inh | fluorescence response vs DMSO, % at 10 µM | 360 tested, under 10 active | AID 588494 | carboxyfluorescein RNA aptamer beads, flow cytometry quenching; active compounds read low;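 active = response vs DMSO under 50%, meaning signal dropped by over half, treated as fluorescence quencher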;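 note: labelled aptamer on streptavidin beads without GRK2 as a quench counter-screen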
# A number is an active result; i = inactive; nt = no result given.
SMILES,LMPTP block,Scp-1 inhibitor,STEP block,GRK2 inh,SUMO1 PPI mod,DNMT1 block,GRK2 inh confirm,Aptamer quench SP,others
Cc1ccc(C(=O)NCc2ccco2)o1,i,i,i,i,i,i,nt,nt,
COCCCNC(=O)NC(=O)c1ccccc1,i,i,i,76.0,i,i,nt,nt,GRK2 CP2=i;FAM quench SP=i
CC1Sc2ccc(S(=O)(=O)CCC(=O)N3CCc4ccccc43)cc2NC1=O (stereo unspecified),i,i,i,i,i,i,nt,nt,GRK2 CP2=i;FAM quench SP=i
CCOC(=O)Cn1cc(Cl)c(=O)c(Cl)c1,i,i,i,85,i,i,i,i,
CC/C(=C/c1sc2ccccc2[n+]1CC)SC,i,i,i,i,i,i,nt,nt,
O=C(O)C1(C(=O)O)CCC2(CCCCC2)CC1,i,nt,i,nt,i,i,nt,nt,
CC(C)c1nnc(NC(=O)C2CCCN(C(=O)Nc3ccc(F)cc3)C2)s1 (stereo unspecified),i,i,i,i,i,i,i,i,
C/C=C/c1ccc(OCC(=O)Nc2ccc(C(N)=O)cc2)c(OC)c1,i,i,i,i,i,i,nt,nt,
COc1ccc(-c2nc3ccc(C)cn3c2Cc2ccsc2)cc1OC,i,nt,i,nt,i,i,nt,nt,
CC(=O)Nc1ccc(OCC(=O)NCc2ccccc2)cc1,i,i,i,100.0,i,i,i,i,
CCOC(=O)C1=CCC(c2ccccc2Cl)N(S(=O)(=O)c2ccc(C)cc2)C1 (stereo unspecified),i,nt,i,nt,i,i,nt,nt,
Cc1ccccc1-c1cc(C(=O)NCc2cccs2)nn1CC1CC(c2cccc([N+](=O)[O-])c2)=NO1 (stereo unspecified),i,i,i,i,i,i,i,i,
Cc1nc(NC(=O)C(C)(C)C)sc1C(=O)Cn1cc(CCCC#N)nn1,i,nt,nt,nt,i,nt,nt,nt,
O=c1c2ccccc2nnn1CSc1ccccc1,i,i,i,97,i,i,nt,nt,GRK2 CP2=i;FAM quench SP=i
CC(C)c1ccc(C(=O)N2CCCC(c3cc(C(=O)Nc4ccc5c(c4)OCO5)no3)C2)cc1 (stereo unspecified),i,nt,i,nt,i,i,nt,nt,
CC1=NN(c2ccccc2)C(=O)C1C=Nc1ccccc1O (stereo unspecified),i,i,i,i,i,i,nt,nt,
O=C(CCCN1C(=O)/C(=C/c2ccc3c(c2)OCO3)SC1=S)Nc1cccc(C(=O)O)c1,i,i,i,i,i,i,nt,nt,
O=C(NC(c1ccccc1)c1cnccn1)C1CCN(CCOc2ccc(Cl)cc2Cl)CC1 (stereo unspecified),i,nt,i,nt,i,i,nt,nt,
OC(c1cccc(Cl)c1)c1ncc(-c2ccccc2Cl)[nH]1 (stereo unspecified),i,nt,i,nt,i,i,nt,nt,
CCC(C(=O)NCC1CCCO1)N(Cc1ccc(F)cc1)C(=O)CNS(=O)(=O)c1ccccc1 (stereo unspecified),i,i,i,78,i,i,i,i,
Nc1nc2c(ccc3ccccc32)s1,i,i,i,i,i,i,nt,nt,GRK2 CP2=i;FAM quench SP=i
Cc1cccc(CC(=O)NCCS(=O)(=O)N2CCN(c3ccccc3)CC2)c1,i,nt,i,nt,i,i,nt,nt,
COC(=O)[C@@H]1ON2OCC(C)=C3CCCC[C@@]32[C@H]1C(=O)OC,i,nt,nt,nt,i,nt,nt,nt,
COc1cccc(N=C2CC(C)(C)CC(=O)/C2=C(/O)c2ccccc2)c1,i,i,i,95,i,i,i,i,
CN1CCN(c2cc(CNC[C@H]3O[C@@H](n4cnc5c(=O)[nH]c(N)nc54)[C@H](O)[C@@H]3O)ccc2F)CC1,i,nt,i,nt,i,i,nt,nt,
SMILES,LMPTP block,Scp-1 inhibitor,STEP block,GRK2 inh,SUMO1 PPI mod,DNMT1 block,GRK2 inh confirm,Aptamer quench SP,others
CCn1c(CNC(=O)c2cccs2)n[nH]c1=S,i,i,i,i,i,i,nt,nt,
O=C(c1[nH]c(C(F)(F)F)nc1-c1ccccc1)N1CCN(c2cccc(C(F)(F)F)n2)CC1,i,nt,i,nt,i,i,nt,nt,
COc1cccc(OC)c1C(=O)Nc1ccc(N2CCCC2)cc1,i,i,i,100,i,i,i,i,
COc1ccc(-c2cn[nH]c2N)cc1,i,i,i,63.0,i,i,i,i,
Cc1nc(N2CCN(C(=O)c3ccco3)CC2)c2c3c(sc2n1)CCCC3,i,i,i,i,i,i,i,i,
CCCCOc1cc(NCc2ccccc2)c2ncn(C(C)C)c2c1,i,i,i,i,i,i,nt,nt,
CCCCn1c(N)c(N(CCC(C)C)C(=O)C2CC(=O)N(Cc3ccc(C)cc3)C2)c(=O)[nH]c1=O (stereo unspecified),i,i,i,i,i,i,nt,nt,
O=C(NCc1ccccc1F)C1CCCN(S(=O)(=O)N2CCOCC2)C1 (stereo unspecified),i,i,i,i,i,i,i,i,
O=C(O)c1cc(O)c2c(c1)[C@H]([C@H]1c3cc(C(=O)O)cc(O)c3C(=O)c3c(O[C@@H]4O[C@H](CO)[C@@H](O)[C@H](O)[C@H]4O)cccc31)c1cccc(OC3O[C@H](CO)[C@@H](O)[C@H](O)[C@H]3O)c1C2=O (stereo partly specified),94.1,92.4,98.5,99.0,116.2,97.1,i,i,
CCN1CCN(Cc2c(O)ccc3c2O/C(=C\c2ccccc2)C3=O)CC1,i,i,i,i,i,i,nt,nt,
O=C(O)Cc1ccc(O)cc1,i,i,i,i,i,i,nt,nt,
CCCCCCc1cc2cc(C(=O)Nc3ccccc3OC)c(=O)oc2cc1O,i,i,i,i,i,i,nt,nt,
CCOc1ccc(N(CC(=O)Nc2c(C)cc(C)cc2C)C2=NC3CS(=O)(=O)CC3S2)cc1 (stereo unspecified),i,nt,i,nt,i,i,nt,nt,
CC1CCCC(NCC(O)COC(c2ccc(F)cc2)c2ccc(F)cc2)C1C (stereo unspecified),i,i,i,i,i,i,i,i,
COc1ccccc1CN1CC(C(=O)NCc2cc(F)cc(C(F)(F)F)c2)CCC1=O (stereo unspecified),i,i,i,89,i,i,i,i,
COc1ccc(N=C2NC(=O)/C(=C/C=C/c3ccccc3)S2)cc1,i,i,i,i,i,i,nt,nt,
CC(=O)C1=CCC(c2ccccc2)N(Cc2ccccc2)C1 (stereo unspecified),i,nt,nt,nt,i,nt,nt,nt,
COc1ccc(C(=O)Nc2cccc(C(=O)NCc3ccccc3)c2)cc1,i,i,i,i,i,i,i,i,
CN(CC(=O)Nc1ccc(N2CCOCC2)cc1)CC(=O)Nc1ccccc1C#N,i,i,i,i,i,i,i,i,

# Compound activity (PubChem)
